Results on 12 compounds are retold here after ChEMBL document CHEMBL1121500, “Nitrobenzyl halides and carbamates as prototype bioreductive alkylating agents” (1980).

Holding throughout (assay type): functional
Assay [1] relates to EMT6. In words: Drug concentration required to achieve 50% kill of EMT6 cells under hypoxic conditions. As to conditions: Mus musculus, read-out: ED50 (the source's name). A digest of the protocol:
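Mouse EMT6 tumour monolayers in Waymouth's medium + 15% fetal calf serum. Hypoxia: flasks stoppered and gassed 95% N2/5% CO2 for 4 h at 37 °C, then drug added in acetone without breaking hypoxia. 1 h exposure, 0.01-500 μM. Cells washed, trypsinised, plated in replicate dishes under air; colonies scored after 8-10 days. ED50 from survival curves; ≥3 experiments.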

Assay [2] relates to EMT6. Briefly: Drug concentration required to achieve 50% kill of EMT6 cells under oxygenated conditions. As to conditions: Mus musculus, read-out: ED50 (the source's name). A digest of the protocol:
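EMT6 monolayers in Waymouth's medium + 15% fetal calf serum, held in 95% air/5% CO2 in parallel with the hypoxic flasks. Drug in acetone, 0.01-500 μM, 1 h at 37 °C. Cells then trypsinised and replated in replicate dishes; surviving fraction by colony formation after 8-10 days. Concentration for 50% kill read from survival curves; at least three experiments per drug.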

Assay [3] is described as follows: Ratio of ED50 (aerobic) to ED50 (hypoxic). A digest of the protocol: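 Concentration giving 50% kill of EMT6 cells under aeration (95% air/5% CO2) divided by that under chronic hypoxia (95% N2/5% CO2, 4 h pre-gassing). Both from 1 h drug exposure at 37 °C with colony-formation read-out after 8-10 days.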

In brackets after ≈: the same amount, converted by molar mass.

Consider `O=C(Nc1ccccc1)OCc1ccc([N+](=O)[O-])cc1`, for which the EC50 in the assay on EMT6 [1] amounted to 0.08 µg/mL (≈ 0.294 µM); with EMT6 [2], 0.22 µg/mL (≈ 0.808 µM). Also, the Ratio in assay [3] was 2.7.

In the case of `O=[N+]([O-])c1ccccc1CO`, the EC50 came out at 1.5 µg/mL (≈ 9.8 µM) with EMT6 [1] and 3 µg/mL (≈ 19.6 µM) in the assay on EMT6 [2]. The Ratio in assay [3] is 2.

Regarding `O=[N+]([O-])c1ccccc1CBr`, the EC50 in the assay on EMT6 [1] turned out to be 0.06 µg/mL (≈ 0.278 µM); with EMT6 [2] it was 1.5 µg/mL (≈ 6.94 µM). For the same compound, the Ratio in assay [3] came out at 25.

On to `CNC(=O)OCc1ccc([N+](=O)[O-])cc1`, for which the EC50 came out at 0.03 µg/mL (≈ 0.143 µM) with EMT6 [1] and 0.63 µg/mL (≈ 3 µM) in the assay with EMT6 [2]. Besides, in assay [3], the Ratio was found to be 21.

For `O=[N+]([O-])c1ccccc1CCl`, the EC50 in the assay on EMT6 [1] came to 0.1 µg/mL (≈ 0.583 µM); in the assay on EMT6 [2], 1.2 µg/mL (≈ 6.99 µM). In addition, the Ratio in assay [3] came to 12.

As to `CNC(=O)OCc1ccccc1[N+](=O)[O-]`, the EC50 with EMT6 [1] came out at 0.006 µg/mL (≈ 0.0285 µM); in the assay on EMT6 [2] it was 3.57 µg/mL (≈ 17 µM). In addition, the Ratio in assay [3] is 595.

For the compound `O=C(NCCCl)OCc1ccc([N+](=O)[O-])cc1`, the results for the EC50 in the assay on EMT6 [1] and in the assay on EMT6 [2] were 10 µg/mL (≈ 38.7 µM) and 31 µg/mL (≈ 120 µM), respectively. The Ratio in assay [3] came out at 3.1.

`O=[N+]([O-])c1ccc(CO)cc1` [PARANITROBENZYL ALCOHOL]: the EC50 was 0.77 µg/mL (≈ 5.03 µM) with EMT6 [1] and 2.6 µg/mL (≈ 17 µM) in the assay on EMT6 [2]. The Ratio in assay [3] worked out at 3.3.

For the compound `O=C(NCCCl)OCc1ccccc1[N+](=O)[O-]`, the EC50 was 0.65 µg/mL (≈ 2.51 µM) with EMT6 [1] and 52 µg/mL (≈ 201 µM) in the assay on EMT6 [2]. The Ratio in assay [3] came out at 80.

As for `O=[N+]([O-])c1ccc(CBr)cc1`, the results for the EC50 in the assay with EMT6 [1] and with EMT6 [2] were 0.06 µg/mL (≈ 0.278 µM) and 0.1 µg/mL (≈ 0.463 µM), respectively. In assay [3], the Ratio worked out at 1.7.

For the compound `O=[N+]([O-])c1ccc(CCl)cc1`, the EC50 was 0.07 µg/mL (≈ 0.408 µM) with EMT6 [1] and 0.14 µg/mL (≈ 0.816 µM) with EMT6 [2]. Also, the Ratio in assay [3] worked out at 2.

In the case of `O=C(Nc1ccccc1)OCc1ccccc1[N+](=O)[O-]`, the figures for the EC50 with EMT6 [1] and with EMT6 [2] were 0.22 µg/mL (≈ 0.808 µM) and 6.8 µg/mL (≈ 25 µM), respectively. Besides, the Ratio in assay [3] stood at 31.
